The values that follow come from ChEMBL document CHEMBL4513216, “Probing the Open Global Health Chemical Diversity Library for Multistage-Active Starting Points for Next-Generation Antimalarials” (ACS Infect Dis, 2020).

A short description of this series: Toxicity liver stage against HepG2, at 10uM. Format: cell-based. Also noted: test concentration 10 uM, cell line HepG2-A16-CD81EGFP. The following applies: human, HepG2-A16-CD81EGFP cells; read-out: INHIBITION
In short, it runs like this: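 Uninfected HepG2-A16-CD81EGFP cells, 3 × 10^3 per well, 1536-well, plated on prespotted compound at 10 μM final, parasite-free screening media added to match infected plates; puromycin 10 μM positive, DMSO 0.5% negative; run in parallel with 48 h PbLuc assay at 37 °C, 5% CO2; viability by CellTiter-Glo luminescence, normalized to controls.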
Consider `Cc1cc(C)nc(N2CCCC2c2cccnc2)n1` (configuration not stated), for which the cytotoxicity at 10 µM stood at 0.997%.
For `CCCc1nc2c(c(C)c(C)n2CCN(C)C)c(N)c1CC`, the cytotoxicity at 10 µM is 12.9%.
For `O=C(Nc1ccc2c(c1)OCO2)c1ccc(N2CCCC2)nn1` the value was 54.7%; for `CS(=O)(=O)N1CCC(CNC(=O)C2CCC2)CC1`, -2.99%.
`COC(=O)N1CCc2ccccc2C1C(=O)NCc1nc(C)no1` (configuration not stated): the cytotoxicity at 10 µM was found to be 3.88%.
Turning to `O=C(Cn1c(=O)oc2ccccc21)NCC(O)c1ccc2c(c1)CCO2` (configuration not stated), the cytotoxicity at 10 µM was -6.81%.
For `CCCS(=O)(=O)N1CCc2nc(N3CCOCC3)nc(N(C)C)c2C1`, the cytotoxicity at 10 µM was 15.5%.
`O=C(COC1CCCC1)N1CC[C@H]2OCC[C@@]2(COCC2CC2)C1`: the cytotoxicity at 10 µM came to 1.52%.
Next, `N#CCC(=O)NCc1nnc2n1CCN(Cc1ccsc1)C2`: -131%; `COc1cc(C2SCC(=O)Nc3ccsc32)cc(OC)c1O` (configuration not stated): 54.7%.
Next, `COCCC(=O)N1CCN(CCN(C)C)c2ncccc2C1`: -4.11%.
As for `CCCc1nc(NCCc2ccccc2)c2c(n1)c(C)nn2CC`, the cytotoxicity at 10 µM was 20%.
Next, `Cc1nn(CCC(=O)N2CCN(Cc3cnn(C)c3C)CC2)c(C)c1Br`: 4.07%; `CCN1CCN(S(=O)(=O)c2cc(C)c(Cl)cc2Cl)CC1`: -2.67%; `CCOc1ccc(CN2CCC(c3ccn[nH]3)C2)cc1CO` (configuration not stated): 0.845%.
As for `CCN(Cc1ccncc1)CC1(O)CCN(C(=O)c2cccc(C)n2)C1` (configuration not stated), the cytotoxicity at 10 µM is -4.08%.
For `Cc1ccccc1CN1CCC(c2nn(CCN)c3nccnc23)C1` (configuration not stated) the value was -24.3%; for `CN1CCCC(Cc2cncc(C(=O)N3CCOCC3)c2)C1` (configuration not stated), 6.32%.
Next, `Cc1nc(C2CCCN2C(=O)CCc2ccc(F)cc2)ncc1C(N)=O` (configuration not stated): -15.7%.
`CN(Cc1ccc(F)cc1)CC1(O)CCN(C(=O)c2ccsc2)C1` (configuration not stated): the cytotoxicity at 10 µM is -28.2%.
Next, `Cc1noc(C)c1-c1cncc(C2CCCN2Cc2ccncc2)n1` (configuration not stated): -7.98%; `Cc1noc(C)c1-c1cnc(CC2CCN(C(=O)c3cc[nH]n3)C2)cn1` (configuration not stated): 3.6%; `COc1ccc2c(c1)CC(NCc1cccc(OCC(N)=O)c1)CC2` (configuration not stated): -40.4%.
Next, `CN(CC1CC1)C(=O)c1cc2c(c(S(N)(=O)=O)c1)CCC2`: -51.1%; `CC(C)(C)C(=O)NCCC(=O)Nc1cc(C#N)cn1C(C)(C)C`: 2.02%; `CC(C)c1ccccc1OCCNC(=O)N1CCC2(CC1)OCCO2`: 8.75%.
Turning to `O=C(Cc1c(F)cccc1Cl)Nc1cccc(N2CCCC2)c1`, the cytotoxicity at 10 µM was -117%.
For `OCC1(NCc2cccc(-n3cccn3)c2)CCOCC1` the value was -139%.
For `O=C(NCC(O)c1ccc(Cl)s1)c1ccoc1` (configuration not stated) the value was -3.36%.
Next, `Cc1cc(CNc2cc(-c3ccoc3C)nn2CCO)c(C)o1`: -0.598%; `CSC1(CNC(=O)N(C)Cc2sccc2C)CCOCC1`: -57.4%.
As to `CN(C)CCn1ccc(NC(=O)NC(C)(C)c2nccs2)n1`, the cytotoxicity at 10 µM amounted to 3.92%.
For `C=C(C)CN(CC)C(=O)c1cc(C)ccc1NS(C)(=O)=O` the value was 5.69%.
For `CCn1cc(CN2CCN(C(=O)N3CCOCC3)CC2)cn1` the value was -52.8%; for `Cc1cc(C(=O)NC2CCCOc3cc(Cl)ccc32)n(C)n1` (configuration not stated), 1.97%.
For `Cc1csc(C2NC3(CCCC3)C(=O)N2CC2CC2)n1` (configuration not stated) the value was 3.24%; for `O=C(NCc1cccnc1-n1cncn1)c1cncc(Br)c1`, 10%.
As to `CCOCC(O)CN1CCN(C(=O)c2ccsc2)CC1` (configuration not stated), the cytotoxicity at 10 µM was found to be 5.42%.
For `CCN(CC)C(=O)CNC(=O)N1CCC(c2ccccc2)C1` (configuration not stated) the value was 2.03%; for `CN(Cc1cnn(C)c1)C(=O)CN1CCCCC1Cn1cncn1` (configuration not stated), 17.5%.
For `CC(C)c1nnc2n1CC(CNc1cnc3ccccc3n1)CC2` (configuration not stated) the value was -37.1%; for `CCN(CCNCc1ccc(C#N)cc1)C1CC1`, -6.54%; for `CN(C)S(=O)(=O)NCC(O)c1cc2ccccc2s1` (configuration not stated), -13.2%.
As to `CCN(CC)S(=O)(=O)CCNc1nnc(C(C)C)s1`, the cytotoxicity at 10 µM is 7.2%.
For `OC(COCc1ccccc1)CN1CCC(Cn2cccn2)CC1` (configuration not stated) the value was -1.49%.
Next, `CC(C)(C)C(CCO)NC(=O)Nc1ccccc1` (configuration not stated): -3.3%; `COc1ccc(CN(CCC#N)CCN2CCOCC2)cc1OC`: -5.79%; `Cc1ccc2c(c1)OC(C)CN2C(=O)CCc1cccnc1` (configuration not stated): -52.8%.
Take `CC(C)OCCCN1CCCC(c2nc3ccccc3n2C(C)C)C1` (configuration not stated): the cytotoxicity at 10 µM was -4.06%.
Next, `CCS(=O)(=O)c1ccc(N2CCC(NC(=O)c3cnn(C)c3)CC2)cc1`: -1.69%; `CCOc1ccc(C(=O)NS(=O)(=O)c2cncc(Br)c2)cc1OC`: -5.07%; `Cc1nn(C)c(N2CCOCC2)c1CNC(C)c1ccco1` (configuration not stated): -17.6%.
Next, `N#Cc1ccc(C(=O)N2CC[C@H]3[C@@H]2CCC(=O)N3c2ccccc2)cc1`: 3.99%.
For `CC[C@H](C)Nc1nccc(-c2cnc3sc(C)c(C)n3c2=O)n1` the value was 11.1%; for `Cc1ccc2nc(CN3CCC(O)(Cn4ccnc4)CC3)cc(O)c2c1`, -47.8%.
With `COc1ccc(F)cc1CN1CCCn2nc(CNS(C)(=O)=O)cc2C1`, the cytotoxicity at 10 µM was found to be 2.23%.
`CNc1nc2c(c(C(=O)N3CCCC3)n1)CN(C(=O)C1CCCC1)CC2`: the cytotoxicity at 10 µM is -114%.
`CCCc1cc(=O)[nH]c(-c2cccc(CN3CCCCCC3)c2)n1`: the cytotoxicity at 10 µM was -4.09%.
Take `COc1cccc(OCC2CCCN(C(=O)c3cnn(C)c3)C2)c1` (configuration not stated): the cytotoxicity at 10 µM is -21.4%.
For `CCn1c(C2CCCN(C(=O)C(C)(C)OC)C2)nn(CCN(C)C)c1=O` (configuration not stated), the cytotoxicity at 10 µM is -1.94%.
Next, `O=S1(=O)C[C@@H]2[C@H](C1)N(Cc1ccoc1)CCN2Cc1ccncc1`: -0.452%; `Cc1nc(N)ncc1C(=O)N1CCCC(CCc2ccccc2F)C1` (configuration not stated): -4.96%; `O=C(O)C1(n2ccc(-c3ccco3)n2)CCN(Cc2cccs2)CC1`: -125%.
Next, `COc1cccc(-c2noc(-c3ccc(NCCCO)nc3)n2)c1OC`: -1.5%; `O=C(c1ccc(S(=O)(=O)NCC(F)F)cc1)N1CC[C@H]2CNC[C@H]21`: -14%.
Next, `CCCc1cc(CNC(=O)Cc2cc(C)no2)on1`: -1.04%.
Consider `COc1c(C)cnc(CN(C)C2CCOC3(CCOCC3)C2)c1C` (configuration not stated), for which the cytotoxicity at 10 µM is -0.971%.
For `CN(C)c1ccc(CC(=O)N2C[C@H](C3CC3)[C@@H](N)C2)cc1` the value was -3.97%; for `Nc1cc(C(=O)NCC2CCN(Cc3cccc(O)c3)C2)ccn1` (configuration not stated), -8.69%.
For the compound `CCSc1ncc(CN2CC[C@@](O)(COC)C(C)(C)C2)cn1`, the cytotoxicity at 10 µM was -4.05%.
Next, `COCCN(CC1CCCN(C2Cc3ccccc3C2)C1)C(=O)CO` (configuration not stated): -6.93%.
Turning to `O=C(NCCc1cnccn1)C1(N2CCCCC2)Cc2ccccc2C1`, the cytotoxicity at 10 µM was -7.82%.
As for `Cc1cc(C)c2c(N3CCN(C(=O)N(C)C)CC3)ncnc2n1`, the cytotoxicity at 10 µM is -1.18%.
`CCCNC(=O)c1ccc(S(=O)(=O)NCC2(O)CCCNC2)cc1` (configuration not stated): the cytotoxicity at 10 µM was -48.3%.
As for `O=C(c1cnc(Cc2c(Cl)cccc2Cl)nc1O)N1CCNCC1`, the cytotoxicity at 10 µM was -3.01%.
As for `Cc1ccnc(N2CCN(Cc3ccccc3)CC(O)C2)c1` (configuration not stated), the cytotoxicity at 10 µM was -1.88%.
For the compound `Cc1nn(C)cc1Cn1c(=O)cnc2ccccc21`, the cytotoxicity at 10 µM was 7.8%.
Regarding `COCC(=O)N1CCC(C(=O)N(C)C(C)c2ccon2)CC1` (configuration not stated), the cytotoxicity at 10 µM is 1.28%.
Consider `CC(C)NC(=O)c1nc(Cn2c(C(F)(F)F)nc3ccccc32)no1`, for which the cytotoxicity at 10 µM came out at 20.7%.
For `CCN(CCO)C(=O)C1CCC(=O)N(CCc2cccc(F)c2)C1` (configuration not stated) the value was -4.15%; for `CCc1ncc(C(=O)N2CCCN(C3CCCC3)CC2)cn1`, -7.38%.
For `Cc1cc(=O)n(CC(=O)Nc2ccc(C(N)=O)cc2)nc1C` the value was -10.9%; for `Cc1cc2c(=O)n3c(nc2s1)CCN(Cc1cnc(C(C)C)nc1)CC3`, 10.5%; for `NC(=O)c1cc(C2CCCN(CCOc3cccc(F)c3)C2)n[nH]1` (configuration not stated), -19.6%.
For `COc1ccc(CC(=O)N2CCCC2Cn2cccn2)cc1F` (configuration not stated), the cytotoxicity at 10 µM was -0.587%.
Regarding `Cc1cc(OCC(=O)NS(=O)(=O)c2c(C)noc2C)ccc1Cl`, the cytotoxicity at 10 µM was -2.07%.
For `COc1ccc(C(O)CNC(=O)Nc2cc(C)nn2C)cc1` (configuration not stated) the value was 2.33%; for `CC(C)NC(=O)Nc1ccc(CNCc2cccc(C#N)c2)cc1`, -7.15%.
On to `CCc1nnsc1C(=O)N1CCCN(Cc2nccn2C)CC1`, for which the cytotoxicity at 10 µM was -4.26%.
As for `CCC(CN1CCCC1)n1cncc1-c1cnn(-c2ccc(F)cc2)c1` (configuration not stated), the cytotoxicity at 10 µM amounted to 5.29%.
For `CN1C(=O)C2(CCN(C(=O)c3ccccc3)CC2)c2cccc(F)c21` the value was 4.74%; for `Cn1nc(C2CCCN(Cc3ccc(F)cc3)C2)c2nccnc21` (configuration not stated), -24.8%.
Turning to `CCn1nnc2c1C(COCCN(C)C)CN(S(C)(=O)=O)C2` (configuration not stated), the cytotoxicity at 10 µM was -2.69%.
For `CC(=O)NCC(=O)N1CCn2cc(CN3CCN(C)CC3)nc2C1` the value was -12.4%; for `O=C(CC1CCCC1)N1CC[C@H]2[C@H]1CCN2c1nncs1`, -3.43%.
Next, `CN1Cc2c(C(=O)NC3CCCCC3)ncn2-c2ccccc2S1(=O)=O`: -153%.
For `Cc1c(-c2cccs2)nn2c(=O)c3c([nH]c12)CN(C(=O)C1CC1)C3` the value was -4.02%.
